Data from ChEMBL document CHEMBL3046036, “Bioactivity of the fungal metabolite (8R,16R)-(-)-pyrenophorin on graminaceous plants” (J Agric Food Chem, 2005).
Calls of active or inactive are those of the source. No cut-off for these calls is given here.

What was measured:
[1] = system: Avena fatua; assay: Inhibition of Avena fatua root growth at 20 degC and 12 hr photoperiod at 31 to 50 uM; assay type: functional, organism-based
Procedure, shortened: (§1)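 Pregerminated seeds were exposed in tubes to aqueous metabolite and kept in a growth chamber at 20 °C with a 12-h photoperiod. Main root length was measured after 120 h.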

[2] = system: Hordeum vulgare; assay: Effect on chlorophyll content in Hordeum vulgare (barley) assessed as chlorophyll dissipation rate at 20 degC and 12 hr photoperiod at 320 uM relative to control; assay type: ADME, organism-based; details: in vivo
Procedure, shortened: (§2)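 Leaf sections were treated with 320 µM metabolite and incubated in the dark at 20 °C, with 16 tubes per treatment. Every 12 h, segments from one tube were split into four tubes and extracted in DMSO at 65 °C for 30 min. Extracts were read at A665, tissue was dried at 105 °C and weighed, and chlorophyll was expressed as A665 per g dry weight.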

[3] = system: Hordeum vulgare; assay: Inhibition of Hordeum vulgare (barley) seed germination at 20 degC at 80 uM (reference value: 0%); assay type: functional
[4] = system: Triticum aestivum; assay: Inhibition of Triticum aestivum (wheat) seed germination at 20 degC at 100 uM (reference value: 0%); assay type: functional
[5] = system: Triticum aestivum; assay: Inhibition of Triticum aestivum (wheat) seed germination at 20 degC at 640 uM (reference value: 0%); assay type: functional
[6] = system: Triticum aestivum; assay: Phytotoxicity against Triticum aestivum (wheat) root growth at 20 degC and 12 hr photoperiod at 1000 uM; assay type: organism-based; details: in vivo
[7] = system: Avena sativa; assay: Inhibition of Avena sativa seed germination at 20 degC at 320 uM (reference value: 0%); assay type: functional
[8] = system: Hordeum vulgare; assay: Inhibition of Hordeum vulgare (barley) seed germination at 20 degC at 640 uM (reference value: 0%); assay type: functional
[9] = system: Triticum aestivum; assay: Inhibition of Triticum aestivum (wheat) seed germination at 20 degC at 90 uM (reference value: 0%); assay type: functional
[10] = system: Avena fatua; assay: Inhibition of Avena fatua seed germination at 20 degC at 90 uM (reference value: 0%); assay type: functional
[11] = system: Triticum aestivum; assay: Inhibition of Triticum aestivum (wheat) seed germination at 20 degC at 200 uM (reference value: 0%); assay type: functional
[12] = system: Avena sterilis; assay: Inhibition of Avena sterilis seed germination at 20 degC at 640 uM (reference value: 0%); assay type: functional
[13] = system: Hordeum vulgare; assay: Inhibition of Hordeum vulgare (barley) seed germination at 20 degC at 10 to 50 uM (reference value: 0%); assay type: functional
[14] = system: Avena sterilis; assay: Inhibition of Avena sterilis seed germination at 20 degC at 90 uM (reference value: 0%); assay type: functional
[15] = system: Hordeum vulgare; assay: Inhibition of Hordeum vulgare (barley) seed germination at 20 degC at 100 uM (reference value: 0%); assay type: functional
[16] = system: Avena sterilis; assay: Inhibition of Avena sterilis seed germination at 20 degC at 200 uM (reference value: 0%); assay type: functional
[17] = system: Avena sterilis; assay: Inhibition of Avena sterilis seed germination at 20 degC at 60 uM (reference value: 0%); assay type: functional
[18] = system: Avena sterilis; assay: Inhibition of Avena sterilis seed germination at 20 degC at 10 to 50 uM (reference value: 0%); assay type: functional
[19] = system: Hordeum vulgare; assay: Inhibition of Hordeum vulgare (barley) root growth at 20 degC and 12 hr photoperiod at 31 to 50 uM; assay type: functional, organism-based; procedure, shortened: as §1
[20] = system: Hordeum vulgare; assay: Inhibition of Hordeum vulgare (barley) seed germination at 20 degC at 60 uM (reference value: 0%); assay type: functional
[21] = system: Avena fatua; assay: Effect on chlorophyll content in Avena fatua assessed as chlorophyll dissipation rate at 20 degC and […] at 320 uM relative to control; assay type: ADME, organism-based; details: in vivo; procedure, shortened: as §2
[22] = system: Avena sterilis; assay: Effect on chlorophyll content in Avena sterilis assessed as chlorophyll dissipation rate at 20 degC and […] at 320 uM relative to control; assay type: ADME, organism-based; details: in vivo; procedure, shortened: as §2
[23] = system: Hordeum vulgare; assay: Inhibition of Hordeum vulgare (barley) seed germination at 20 degC at 200 uM (reference value: 0%); assay type: functional
[24] = system: Avena sativa; assay: Effect on chlorophyll content in Avena sativa assessed as chlorophyll dissipation rate at 20 degC and 12 hr photoperiod at 320 uM relative to control; assay type: ADME, organism-based; details: in vivo; procedure, shortened: as §2
[25] = system: Hordeum vulgare; assay: Inhibition of Hordeum vulgare (barley) seed germination at 20 degC at 320 uM (reference value: 0%); assay type: functional
[26] = system: Avena sterilis; assay: Inhibition of Avena sterilis seed germination at 20 degC at 70 uM (reference value: 0%); assay type: functional
[27] = system: Avena fatua; assay: Inhibition of Avena fatua seed germination at 20 degC at 200 uM (reference value: 0%); assay type: functional
[28] = system: Triticum aestivum; assay: Inhibition of Triticum aestivum (wheat) seed germination at 20 degC at 80 uM (reference value: 0%); assay type: functional
[29] = system: Avena sativa; assay: Inhibition of Avena sativa seed germination at 20 degC at 80 uM (reference value: 0%); assay type: functional
[30] = system: Avena sativa; assay: Inhibition of Avena sativa seed germination at 20 degC at 200 uM (reference value: 0%); assay type: functional
[31] = system: Avena sativa; assay: Inhibition of Avena sativa seed germination at 20 degC at 90 uM (reference value: 0%); assay type: functional
[32] = system: Triticum aestivum; assay: Effect on chlorophyll content in Triticum aestivum (wheat) assessed as chlorophyll dissipation rate at 20 degC and 12 hr photoperiod at 320 uM relative to control; assay type: ADME, organism-based; details: in vivo; procedure, shortened: as §2
[33] = system: Avena sterilis; assay: Phytotoxicity against Avena sterilis root growth at 20 degC and 12 hr photoperiod at 1000 uM; assay type: organism-based; details: in vivo
[34] = system: Triticum aestivum; assay: Inhibition of Triticum aestivum (wheat) root growth at 20 degC and 12 hr photoperiod at > 51 uM; assay type: functional, organism-based
[35] = system: Avena sativa; assay: Inhibition of Avena sativa seed germination at 20 degC at 10 to 50 uM (reference value: 0%); assay type: functional

SMILES: C[C@@H]1CCC(=O)/C=C/C(=O)O[C@H](C)CCC(=O)/C=C/C(=O)O1 [(8R,16R)-(-)-pyrenophorin]
- inhibition [1]: inactive
- Ratio [2]: 1.4
- inhibition at 80 µM [3]: 87.7%
- inhibition at 100 µM [4]: 90.8%
- inhibition at 640 µM [5]: 100%
- Activity [6]: Non-toxic
- inhibition at 320 µM [7]: 100%
- inhibition at 640 µM [8]: 100%
- inhibition at 90 µM [9]: 86.2%
- inhibition at 90 µM [10]: 87.8%
- inhibition at 200 µM [11]: 90.6%
- inhibition at 640 µM [12]: 100%
- inhibition (INH) [13]: 0%
- inhibition at 90 µM [14]: 89.6%
- inhibition at 100 µM [15]: 95.4%
- inhibition at 200 µM [16]: 100%
- inhibition at 60 µM [17]: 15%
- inhibition (INH) [18]: 0%
- inhibition [19]: inactive
- inhibition at 60 µM [20]: 10.1%
- Ratio [21]: 1.4
- Ratio [22]: 1.4
- inhibition at 200 µM [23]: 99%
- Ratio [24]: 1.4
- inhibition at 320 µM [25]: 100%
- inhibition at 70 µM [26]: 68.5%
- inhibition at 200 µM [27]: 97.9%
- inhibition at 80 µM [28]: 81.4%
- inhibition at 80 µM [29]: 82.6%
- inhibition at 200 µM [30]: 95.6%
- inhibition at 90 µM [31]: 89%
- Ratio [32]: 1.4
- Activity [33]: Non-toxic
- inhibition [34]: Active
- inhibition (INH) [35]: 0%
